The record followed here is ChEMBL document CHEMBL1122269, “Synthesis and biological evaluation of neutral derivatives of 5-fluoro-2'-deoxyuridine 5'-phosphate” (1983).

SMILES strings stand for the structures.

Assay [1] deals with P388. Kind of assay: Percentage increase in life span of murine leukemia P388 resistant to 5-FU, at a dose 108 mg/kg. The format is functional. The following applies: Mus musculus. An outline of the steps:
(§1)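 P-388 model in male BDF₁ mice, six per group, average weight 23 g: 1×10^6 cells ip on day 0, then compound in 0.9% saline ip daily ×5 from 24 h. Mice were observed up to 60 days. % ILS = (T/C − 1) × 100, using median survival of treated mice versus saline-treated controls.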

Assay [2] deals with P388. Kind of assay: Percentage increase in life span of murine leukemia P388 resistant to 5-FU, at a dose 180 mg/kg. To be noted: Mus musculus. The format is functional. An outline of the steps:
as §1

Assay [3] relates to P388. Kind of assay: Percentage increase in life span of murine leukemia P388 sensitive to 5-FU at dose 108 mg/kg. The following applies: Mus musculus. The format is functional. An outline of the steps: as §1
For assay [4], the system named is P388. Kind of assay: Percentage increase in life span of murine leukemia P388 sensitive to 5-FU at dose 180 mg/kg. The following applies: Mus musculus. The format is functional. The procedure, abridged: as §1
Assay [5] concerns P388. The assay can be described thus: Average percentage weight change on day 6 in murine leukemia P388 resistant to 5-FU at dose 108 mg/kg. In kind it is functional, Mus musculus. An outline of the steps:
(§2)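 Male BDF₁ mice, six per group, average weight 23 g, were inoculated ip on day 0 with 1×10^6 P-388 leukemia cells, either 5-FU-sensitive or 5-FU-resistant. Compound in 0.9% saline was given ip once daily for 5 consecutive days, starting 24 h after tumor transplantation. Saline-treated animals served as controls.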

Assay [6] deals with P388. The assay can be described thus: Average percentage weight change on day 6 in murine leukemia P388 resistant to 5-FU at dose 300 mg/Kg. The format is functional, Mus musculus. An outline of the steps: as §2
The subject of assay [7] is P388. The assay can be described thus: Percentage increase in life span of murine leukemia P388 sensitive to 5-FU at dose 300 mg/kg. The format is functional. To be noted: Mus musculus. An outline of the steps:
as §1

Assay [8] deals with P388. The assay can be described thus: Percentage increase in life span of murine leukemia P388 sensitive to 5-FU at dose 500 mg/kg. The following applies: Mus musculus. In kind it is functional. The procedure, abridged:
as §1

Assay [9] relates to P388. Kind of assay: Average percentage weight change on day 6 in murine leukemia P388 sensitive to 5-FU at a dose 108 mg/kg. In kind it is functional, Mus musculus. The procedure, abridged:
as §2

The subject of assay [10] is P388. Kind of assay: Average percentage weight change on day 6 in murine leukemia P388 sensitive to 5-FU at a dose 180 mg/kg. The format is functional, Mus musculus. The procedure, abridged:
as §2

The test system of assay [11] is P388. The assay can be described thus: Average percentage weight change on day 6 in murine leukemia P388 sensitive to 5-FU at dose 300 mg/kg. The format is functional, Mus musculus. The procedure, abridged:
as §2

Assay [12] relates to P388. Kind of assay: Average percentage weight change on day 6 in murine leukemia P388 sensitive to 5-FU at dose 500 mg/kg. The format is functional, Mus musculus. The procedure, abridged: as §2
In assay [13] the test system is P388. The assay can be described thus: Median survival time (MST) of murine leukemia P388 (1*10e 6 cells) sensitive to 5-FU in mice, dose of 300 mg/kg(ip). In kind it is functional, Mus musculus. The procedure, abridged:
(§3)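 Male BDF₁ mice, six per group, average weight 23 g, were inoculated ip with 1×10^6 P-388 cells on day 0. Compound in 0.9% saline was given ip daily for 5 days from 24 h post-implant. Mice were followed for 60 days or until death, and median survival time was recorded. Saline-treated controls numbered 20 mice.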

Assay [14] relates to P388. The assay can be described thus: Median survival time (MST) of murine leukemia P388 (1*10e 6 cells) sensitive to 5-FU in mice, dose of 500 mg/kg(ip). The format is functional, Mus musculus. The procedure, abridged:
as §3

For assay [15], the system named is P388. Kind of assay: Median survival time (MST) of murine leukemia P388 (1*10e 6 cells) resistant to 5-FU in mice, dose of 108 mg/kg(ip). In kind it is functional, Mus musculus. An outline of the steps:
as §3

For assay [16], the system named is P388. Kind of assay: Median survival time (MST) of murine leukemia P388 (1*10e 6 cells) resistant to 5-FU in mice, dose of 180 mg/kg(ip). In kind it is functional, Mus musculus. An outline of the steps:
as §3

Assay [17] deals with P388. The assay can be described thus: Median survival time (MST) of murine leukemia P388 (1*10e 6 cells) sensitive to 5-FU in mice at dose of 108 mg/kg(ip). In kind it is functional, Mus musculus. An outline of the steps:
as §3

Assay [18] relates to P388. The assay can be described thus: Median survival time (MST) of murine leukemia P388 (1*10e 6 cells) sensitive to 5-FU in mice at dose of 180 mg/kg(ip). In kind it is functional, Mus musculus. An outline of the steps: as §3
The test system of assay [19] is P388. Kind of assay: Average percentage weight change on day 6 in murine leukemia P388 resistant to 5-FU at dose 180 mg/kg. The format is functional, Mus musculus. An outline of the steps: as §2
In assay [20] the test system is P388. The assay can be described thus: Median survival time (MST) of murine leukemia P388 (1*10e 6 cells) resistant to 5-FU in mice, dose of 300 mg/kg(ip). The format is functional, Mus musculus. An outline of the steps: as §3
Assay [21] concerns P388. The assay can be described thus: Percentage increase in life span of murine leukemia P388 resistant to 5-FU, at a dose 20 mg/kg. In kind it is functional. The following applies: Mus musculus. An outline of the steps:
as §1

Assay [22] relates to P388. The assay can be described thus: Percentage increase in life span of murine leukemia P388 resistant to 5-FU, at a dose 15 mg/kg. To be noted: Mus musculus. The format is functional. An outline of the steps:
as §1

For assay [23], the system named is P388. Kind of assay: Percentage increase in life span of murine leukemia P388 resistant to 5-FU, at a dose 35 mg/kg. The format is functional. The following applies: Mus musculus. An outline of the steps: as §1
For assay [24], the system named is P388. The assay can be described thus: Percentage increase in life span of murine leukemia P388 sensitive to 5-FU, at a dose 20 mg/kg. In kind it is functional. The following applies: Mus musculus. An outline of the steps:
as §1

The subject of assay [25] is P388. The assay can be described thus: Percentage increase in life span of murine leukemia P388 sensitive to 5-FU, at a dose 35 mg/kg. The format is functional. To be noted: Mus musculus. An outline of the steps: as §1
Assay [26] relates to P388. The assay can be described thus: Average percentage weight change on day 6 in murine leukemia P388 resistant to 5-FU at a dose of 15 mg/kg. In kind it is functional, Mus musculus. The procedure, abridged: (§4)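 Male BDF₁ mice, six per group, average weight 23 g, were given 1×10^6 P-388 cells ip on day 0. Compound in 0.9% saline was dosed ip once daily for 5 consecutive days, starting 24 h after tumour transplant.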

In assay [27] the test system is P388. The assay can be described thus: Average percentage weight change on day 6 in murine leukemia P388 resistant to 5-FU at a dose of 20 mg/Kg. The format is functional, Mus musculus. An outline of the steps:
as §4

For assay [28], the system named is P388. The assay can be described thus: Average percentage weight change on day 6 in murine leukemia P388 resistant to 5-FU at a dose of 35 mg/kg. In kind it is functional, Mus musculus. The procedure, abridged: as §4
Assay [29] deals with P388. Kind of assay: Average percentage weight change on day 6 in murine leukemia P388 sensitive to 5-FU at a dose of 20 mg/kg. The format is functional, Mus musculus. An outline of the steps:
as §4

Assay [30] has as its system P388. Kind of assay: Average percentage weight change on day 6 in murine leukemia P388 sensitive to 5-FU at a dose of 35 mg/kg. The format is functional, Mus musculus. An outline of the steps:
as §4

The subject of assay [31] is P388. The assay can be described thus: Median survival time (MST) of murine leukemia P388 (1*10e 6 cells) resistant to 5-FU in […] mice, dose of 35 mg/kg(ip). In kind it is functional, Mus musculus. The procedure, abridged:
as §3

The subject of assay [32] is P388. The assay can be described thus: Median survival time (MST) of murine leukemia P388 (1*10e 6 cells) sensitive to 5-FU in mice, dose of 20 mg/kg(ip). In kind it is functional, Mus musculus. An outline of the steps: as §3
Assay [33] has as its system P388. Kind of assay: Median survival time (MST) of murine leukemia P388 (1*10e 6 cells) sensitive to 5-FU in mice, dose of 35 mg/kg(ip). In kind it is functional, Mus musculus. An outline of the steps: as §3
For assay [34], the system named is P388. Kind of assay: Median survival time (MST) of murine leukemia P388 (1*10e 6 cells) resistant to 5-FU in mice, dose of 15 mg/kg(ip). In kind it is functional, Mus musculus. The procedure, abridged:
as §3

Assay [35] deals with P388. The assay can be described thus: Median survival time (MST) of murine leukemia P388 (1*10e 6 cells) resistant to 5-FU in mice, dose of 20 mg/kg (i.p.). The format is functional, Mus musculus. To be noted: route intraperitoneal. The procedure, abridged:
as §3

Take `O=c1[nH]c(=O)n([C@H]2C[C@H](O)[C@@H](COP3(=O)NCCCO3)O2)cc1F` (stereo not given in full): the ILS at 108 mg/kg with P388 [1] stood at 0%; in the assay on P388 [3], 33%. Also, the ILS at 180 mg/kg with P388 [2] turned out to be 0%; in the assay on P388 [4], 44%. The Weight change in the assay with P388 [5] is -3.4%; in the assay with P388 [6], -5%; in the assay on P388 [9], -6.6%; with P388 [10], -13.9%; in the assay with P388 [11], -15.7%; in the assay with P388 [12], -17.9%. The Weight change in the assay on P388 [19] was -3.7%. In addition, the ILS at 300 mg/kg in the assay with P388 [7] turned out to be 55%. Also, in the assay on P388 [8], the ILS at 500 mg/kg is 89%. Besides, the MST with P388 [13] turned out to be 14 days; in the assay on P388 [14], 17 days; with P388 [15], 10 days; in the assay with P388 [16], 10 days; in the assay on P388 [17] it was 12 days; with P388 [18] it was 13 days. In the assay with P388 [20], this molecule had an MST of 9 days.

Regarding `O=c1[nH]cc(F)c(=O)[nH]1` [FLUOROURACIL], the ILS at 20 mg/kg in the assay with P388 [21] turned out to be 10%; with P388 [24] it was 111%. Moreover, the ILS at 15 mg/kg in the assay with P388 [22] is 10%. For the same molecule, the results for the ILS at 35 mg/kg in the assay with P388 [23] and with P388 [25] were -10% and -11%, respectively. In addition, the Weight change is -6.2% with P388 [26]; -3.9% in the assay with P388 [27]; -14.2% in the assay on P388 [28]; -16.5% with P388 [29]; -21.8% with P388 [30]. Moreover, the MST in the assay on P388 [31] is 9 days; in the assay on P388 [32] it was 19 days; in the assay on P388 [33], 8 days; with P388 [34], 11 days; with P388 [35], 11 days.
